Data on 74 sequences can be found in the array DNA melting data of Ke et al. (doi:10.1101/2024.01.08.574731).

Data set [1] can be described thus: melting temperature; fluorescence melt of hairpins on a sequencing array, two-state fit, raised by 9.35 °C to match UV melts. To be noted: sodium 0.088 M. Put shortly: (§1)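 Bootstrapped two-state fits yielded melting temperature and folding enthalpy for library hairpins. Cy3 fluorescence, with annealed Cy3 and quencher oligos, was imaged on a sequenced MiSeq flow cell in 50 mM Na-HEPES pH 8.0, 25 mM NaCl in 2.5 °C steps up to 60 °C, and normalised to pre-quench Cy3 and to control constructs. Four replicates were combined by inverse variance, and fitted temperatures were raised by 9.35 °C to match UV melts.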

Data set [2] can be described thus: folding enthalpy; higher = less favourable; fluorescence melt of hairpins on a sequencing array, two-state fit. The note with it: sodium 0.088 M. Put shortly:
as §1

Turning to GATGCGGGAAACCGTGTC ((..(((....)))..)), in data set [1], the Tm was 43.7 °C. Moreover, in data set [2], the folding enthalpy was -26.3 kcal/mol.
The matching figures for GACGGCACGAAAGTGGTC (((..(((....)))))): 34.5 °C and -14.6 kcal/mol.
With GATCGGTACTCCGATC ((((((....)))))), the Tm in data set [1] was determined as 59.3 °C. Besides, the folding enthalpy in data set [2] is -38.3 kcal/mol.
On to GCGTGCGACGC ((((...)))), for which the Tm in data set [1] is 61 °C. For the same sequence, the folding enthalpy in data set [2] is -13.9 kcal/mol.
In the same order, the values of GAACCACGAAAGTGATTC (((.(((....))).))) are 43.7 °C and -23.9 kcal/mol.
On to GATCTGGCTGCAGATC ((((((....)))))), for which the Tm in data set [1] was determined as 50 °C. In addition, in data set [2], the folding enthalpy is -36.3 kcal/mol.
In the same order, the values of GTTCGCGGAAACGTGAGC (.((.((....)).)).) are 41.3 °C and -22.4 kcal/mol.
As to GCATGCGGAAACACACGC ((.((.(....).)).)), the Tm in data set [1] turned out to be 30.4 °C. Moreover, in data set [2], the folding enthalpy was -10.2 kcal/mol.
Turning to GCCGTCCGAAAGGAAGGC (((.(((....))).))), the Tm in data set [1] worked out at 67 °C. Besides, in data set [2], the folding enthalpy is -36.4 kcal/mol.
On to GATCTTCTCCAAGATC ((((((....)))))), for which the Tm in data set [1] amounted to 41.1 °C. Moreover, the folding enthalpy in data set [2] was -29.8 kcal/mol.
In the case of GAGACTGGAAACGGTCTC (((((.(....).))))), the Tm in data set [1] is 49.9 °C. In data set [2], the folding enthalpy is -46 kcal/mol.
As for GATCCCATTTGGGATC ((((((....)))))), the Tm in data set [1] was found to be 66.1 °C. Also, the folding enthalpy in data set [2] is -37 kcal/mol.
Turning to GGACGGCCGAAAGGCTCC (((..(((....)))))), the Tm in data set [1] turned out to be 34.1 °C. For the same sequence, the folding enthalpy in data set [2] is -10.8 kcal/mol.
As to GGTCCAGGAAACTAGACC ((((.((....)).)))), the Tm in data set [1] came out at 35.7 °C. Further, the folding enthalpy in data set [2] was -29.7 kcal/mol.
The matching figures for CGGCCGGAAACGGTCCCG ((((((....)))..))): 41 °C and -13.1 kcal/mol.
In the same order, the values of GCAGGCGAAAGCCTGTGC ((((((....)))..))) are 68.2 °C and -14.2 kcal/mol.
For the sequence GATCTTAATTAAGATC ((((((....)))))), the Tm in data set [1] was 44.7 °C. The folding enthalpy in data set [2] is -32.1 kcal/mol.
The matching figures for GATGGGCGAAAGCCTATC (((.(((....))).))): 53.9 °C and -22.3 kcal/mol.
The matching figures for GATCAATATATTGATC ((((((....)))))): 49.1 °C and -47.1 kcal/mol.
For the sequence GCTTGGCGAAAGCTAGGC ((.(.((....)).).)), the Tm in data set [1] was determined as 44.6 °C. The folding enthalpy in data set [2] was -17 kcal/mol.
The matching figures for GATCCACGATTGGATC ((((((....)))))): 48 °C and -37 kcal/mol.
The matching figures for GCAGTCCGAAAGGAATGC (((.(((....))).))): 62.1 °C and -38.1 kcal/mol.
For GATCACTGAAGTGATC ((((((....)))))), the Tm in data set [1] came out at 56.8 °C. Besides, the folding enthalpy in data set [2] is -36.4 kcal/mol.
The matching figures for GGCTGAGGAAACTTAGCC ((((.((....)).)))): 50.2 °C and -36.3 kcal/mol.
Regarding GCGACGCGAAAGCATGGC ((.(.((....)).).)), the Tm in data set [1] worked out at 40.4 °C. Also, the folding enthalpy in data set [2] was -9.76 kcal/mol.
For GCGGATAGCCGC ((((....)))), in data set [1], the Tm came to 54.9 °C. Moreover, in data set [2], the folding enthalpy is -26.6 kcal/mol.
Take GTGATCCGAAAGGACCAC (((.(((....))).))): the Tm in data set [1] amounted to 51.8 °C. Besides, the folding enthalpy in data set [2] was -34.6 kcal/mol.
The matching figures for GTATTCGGAAACAAATAC (((((.(....).))))): 22.5 °C and -10.3 kcal/mol.
In the case of GGCTTCGAAAGAAGTGCC ((((((....)))..))), the Tm in data set [1] turned out to be 42.6 °C. Besides, the folding enthalpy in data set [2] is -16.1 kcal/mol.
The matching figures for GCGTTCACGAAAGTGCGC (((..(((....)))))): 51.4 °C and -19.2 kcal/mol.
Regarding GGTCCGGGAAACCGGGCC ((.((((....)))).)), the Tm in data set [1] came to 68 °C. Further, in data set [2], the folding enthalpy was -32.5 kcal/mol.
GATCTGTTGGCAGATC ((((((....)))))): the Tm in data set [1] turned out to be 54.2 °C. The folding enthalpy in data set [2] was -40.3 kcal/mol.
The matching figures for GTCGTACGAAAGTATGAC (((.(((....))).))): 54.3 °C and -41.9 kcal/mol.
For the sequence GATCATCTAAATGATC ((((((....)))))), the Tm in data set [1] worked out at 47.4 °C. In data set [2], the folding enthalpy was -35.9 kcal/mol.
In the same order, the values of GGATACGCGAAAGCGTCC (((..(((....)))))) are 33 °C and -8.9 kcal/mol.
As to GATCAACTAATTGATC ((((((....)))))), the Tm in data set [1] stood at 40.8 °C. The folding enthalpy in data set [2] is -28.4 kcal/mol.
On to GGATCTGGAAACAGATTC (.(((((....))))).), for which the Tm in data set [1] was determined as 46.2 °C. Besides, the folding enthalpy in data set [2] is -28.9 kcal/mol.
Regarding GTGGACGAAAGTCGGCAC ((((((....)))..))), the Tm in data set [1] worked out at 39.8 °C. Besides, the folding enthalpy in data set [2] was -15.5 kcal/mol.
The matching figures for GGGACTGGAAACAGTTCC ((.((((....)))).)): 51.4 °C and -36.1 kcal/mol.
The matching figures for GATCCAAGGCTGGATC ((((((....)))))): 48.9 °C and -35.5 kcal/mol.
In the case of GCGTGTGGACGC ((((....)))), the Tm in data set [1] is 53.9 °C. In addition, the folding enthalpy in data set [2] was -13.9 kcal/mol.
On to CGTGTCGGAAACGATACG (((.(((....))).))), for which the Tm in data set [1] was 53.2 °C. In addition, the folding enthalpy in data set [2] was -39.1 kcal/mol.
On to GACCTACGAAAGTACGTC (((.(((....))).))), for which the Tm in data set [1] was determined as 36.2 °C. In data set [2], the folding enthalpy was -24.6 kcal/mol.
As for CGATCGGAAACGACTTCG ((((((....)))..))), the Tm in data set [1] was 25.6 °C. For the same sequence, the folding enthalpy in data set [2] is -11.3 kcal/mol.
In the same order, the values of GCAACCGAAAGGTTGTGC ((((((....)))..))) are 65.7 °C and -20.5 kcal/mol.
In the same order, the values of GAAGCGACGAAAGTCTTC (((..(((....)))))) are 27.9 °C and -9.61 kcal/mol.
Take GATCTGACTACAGATC ((((((....)))))): the Tm in data set [1] was 49.5 °C. In addition, the folding enthalpy in data set [2] is -36.9 kcal/mol.
The matching figures for GATCAACATTTTGATC ((((((....)))))): 42.6 °C and -31.1 kcal/mol.
Regarding GCTCAGGGAAACCTGAGC (((((((....))))))), the Tm in data set [1] is 68.3 °C. Also, in data set [2], the folding enthalpy is -44.7 kcal/mol.
GGTACACGAAAGTGACC (((.(((....)))))): the Tm in data set [1] is 46.4 °C. Further, the folding enthalpy in data set [2] was -18.4 kcal/mol.
The matching figures for GTAGACGAAAGTCATAC ((((((....))).))): 39.9 °C and -12.8 kcal/mol.
In the same order, the values of GTCCACGGAAACGTAGAC (((.(((....))).))) are 41 °C and -26.6 kcal/mol.
The matching figures for GAAGACGAAAGTCATTTC ((((((....)))..))): 23.9 °C and -8.24 kcal/mol.
As to GATCAGTTCACTGATC ((((((....)))))), in data set [1], the Tm was 58.1 °C. For the same sequence, the folding enthalpy in data set [2] is -44.8 kcal/mol.
In the same order, the values of GAATATGGAAACATGTTC (((.(((....))).))) are 37.6 °C and -32.6 kcal/mol.
In the same order, the values of GATCTGTCACCAGATC ((((((....)))))) are 49.4 °C and -39.4 kcal/mol.
In the same order, the values of GATCGTGACAACGATC ((((((....)))))) are 63.5 °C and -38.4 kcal/mol.
GCGATGTCGAAAGACCGC (((..(((....)))))): the Tm in data set [1] was determined as 51 °C. Further, in data set [2], the folding enthalpy is -29.5 kcal/mol.
GATCTATTATTAGATC ((((((....)))))): the Tm in data set [1] worked out at 43.2 °C. Moreover, in data set [2], the folding enthalpy is -34.1 kcal/mol.
The matching figures for GCCTTGACGAAAGTCGGC (((..(((....)))))): 50.3 °C and -16 kcal/mol.
In the same order, the values of GATCGTGCTAACGATC ((((((....)))))) are 66.3 °C and -37.7 kcal/mol.
Turning to GGAGAGCGAAAGCTTCC (((.(((....)))))), in data set [1], the Tm worked out at 44.5 °C. Further, the folding enthalpy in data set [2] was -18.2 kcal/mol.
Regarding GGACACCCGAAAGGGTCC (((..(((....)))))), the Tm in data set [1] was found to be 40.9 °C. Moreover, in data set [2], the folding enthalpy is -11.5 kcal/mol.
With GGAGAGACGAAAGTCTCC (((..(((....)))))), in data set [1], the Tm came to 44 °C. Besides, the folding enthalpy in data set [2] was -9.49 kcal/mol.
Consider GGTTTCGAAAGAACTACC ((((((....)))..))), for which, in data set [1], the Tm amounted to 29.4 °C. The folding enthalpy in data set [2] is -10.1 kcal/mol.
Take GTCGTGCGAAAGCAAGAC (((.(((....))).))): in data set [1], the Tm amounted to 59.7 °C. In addition, the folding enthalpy in data set [2] is -34.7 kcal/mol.
In the same order, the values of GATCTCTTTCGAGATC ((((((....)))))) are 52.2 °C and -28.2 kcal/mol.
In the same order, the values of GGAAACGAAAGTTTTCC ((((((....))).))) are 46.2 °C and -20.4 kcal/mol.
For the sequence GCGTGACACGC ((((...)))), the Tm in data set [1] worked out at 56.8 °C. Moreover, the folding enthalpy in data set [2] was -22.1 kcal/mol.
In the same order, the values of GGTGGGGGAAACCCCGCC ((.((((....)))).)) are 61.4 °C and -27.5 kcal/mol.
As to GAACTGCGAAAGCAATTC (((.(((....))).))), in data set [1], the Tm is 36.7 °C. For the same sequence, the folding enthalpy in data set [2] was -21.7 kcal/mol.
In the same order, the values of GATCGCTAGCGCGATC ((((((....)))))) are 66.5 °C and -34 kcal/mol.
On to GATCCTAGCAAGGATC ((((((....)))))), for which the Tm in data set [1] stood at 52.8 °C. The folding enthalpy in data set [2] is -33.2 kcal/mol.
The matching figures for GTATACGAAAGTATAC ((((((....)))))): 54.2 °C and -28.4 kcal/mol.
